{"source": "ChEMBL document CHEMBL3425408", "about": "“Design, synthesis, in vitro, and in vivo anticancer and antiangiogenic activity of novel 3-arylaminobenzofuran derivatives targeting the colchicine site on tubulin” (J Med Chem, 2015)", "key": {"HeLa [1]": {"test_system": "HeLa", "assay": "Antiproliferative activity against human HeLa cells after 72 hrs by (3-(4,5-dimethylthiazol-2-yl)-2,5-diphenyltetrazolium bromide test", "format": "functional, cell-based"}, "PBL [2]": {"test_system": "PBL", "assay": "Cytotoxicity against human resting PBL cells after 72 hrs by MTT assay", "format": "cell-based", "summary_of_the_method": "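Resting PBLs from healthy donors separated on a Lymphoprep gradient and incubated overnight in RPMI-1640 with 10% FBS. Nonadherent cells resuspended at 5 × 10^5 cells/mL without PHA and exposed to compound for 72 h. Viability read by MTT. […] Three experiments.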"}, "Jurkat [3]": {"test_system": "Jurkat", "assay": "Antiproliferative activity against human Jurkat cells after 72 hrs by (3-(4,5-dimethylthiazol-2-yl)-2,5-diphenyltetrazolium bromide test", "format": "functional, cell-based", "summary_of_the_method": "(§1)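 Jurkat, RS4;11 and HL-60 cells grown in RPMI-1640; MCF-7, A549, HeLa and HT-29 cells grown in DMEM; both media with 10% FBS and penicillin/streptomycin. 8 × 10^3 cells per well were preincubated 18 h at 37 °C, 5% CO2, then exposed 72 h to a concentration range (DMSO ≤0.25%). Read-out was MTT; IC50 was taken against cells given the maximum DMSO. Mean ± SE of at least three experiments.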"}, "[4]": {"assay": "Antiproliferative activity against human RS4:11 cells after 72 hrs by (3-(4,5-dimethylthiazol-2-yl)-2,5-diphenyltetrazolium bromide test", "format": "functional, cell-based", "settings": "RS4-11, 72 h", "summary_of_the_method": "as §1"}, "PBL [5]": {"test_system": "PBL", "assay": "Cytotoxicity against human PHA-stimulated PBL cells after 72 hrs by MTT assay", "format": "cell-based", "summary_of_the_method": "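PBLs came from healthy donors by Lymphoprep gradient, were washed and left overnight in RPMI-1640 with 10% FBS. Nonadherent cells at 5 × 10^5 cells/mL were stimulated with 2.5 μg/mL PHA and given a range of concentrations for 72 h. […] Mean ± SEM of three experiments.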"}, "HUVEC": {"test_system": "HUVEC", "assay": "Cytotoxicity against human HUVEC cells after 72 hrs by MTT assay", "format": "cell-based", "summary_of_the_method": "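HUVECs were isolated from umbilical cord veins, kept in M200 with low-serum growth supplement and used at passages 1–6. […] Mean ± SEM of three separate experiments.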"}, "Tubulin": {"target": "Tubulin (Bos taurus, UniProt Q6B856+Q862L2+Q862F3)", "assay": "Inhibition of bovine brain tubulin assembly after 20 mins incubation by spectrophotometric analysis", "summary_of_the_method": "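Bovine brain tubulin (10 μM) was preincubated with varying compound concentrations in glutamate buffer at 30 °C, then chilled to 0 °C. GTP was added to 0.4 mM final and the mixture warmed to 30 °C in cuvettes.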"}, "Jurkat [6]": {"test_system": "Jurkat", "assay": "Induction of cell cycle arrest in human Jurkat cells assessed as cell arrest at G2/M phase after 24 hrs by propidium iodide based flow cytometric analysis", "format": "functional", "summary_of_the_method": "(§2)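 HeLa or Jurkat cells (5 × 10^5) treated 24 h. Cells fixed in ice-cold 70% ethanol, lysed with RNase A and 0.1% Triton X-100, and stained with propidium iodide. DNA content analyzed by flow cytometry to give cell-cycle phase distribution.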"}, "HeLa [7]": {"test_system": "HeLa", "assay": "Induction of cell cycle arrest in human HeLa cells assessed as cell arrest at G2/M phase after 24 hrs by propidium iodide based flow cytometric analysis", "format": "functional", "summary_of_the_method": "as §2"}, "Jurkat [8]": {"test_system": "Jurkat", "assay": "Induction of cells cycle arrest in human Jurkat cells assessed as cell arrest at G2/M phase at > 60 nM after 24 hrs by propidium iodide based flow cytometric analysis", "format": "functional", "summary_of_the_method": "as §2"}, "HeLa [9]": {"test_system": "HeLa", "assay": "Induction of cells cycle arrest in human HeLa cells assessed as cell arrest at G2/M phase at > 60 nM after 24 hrs by propidium iodide based flow cytometric analysis", "format": "functional", "summary_of_the_method": "as §2"}, "HeLa [10]": {"test_system": "HeLa", "assay": "Induction of cell cycle arrest in human HeLa cells assessed as decrease in cyclin B expression at 100 to 250 nM after 48 hrs by Western blot analysis", "format": "functional, cell-based", "summary_of_the_method": "(§3)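 HeLa cells treated 24 or 48 h. Lysates cleared at 15000g, and 10 μg protein run on 7.5–15% SDS-PAGE and blotted to PVDF. Membranes blocked in 5% BSA and probed for cyclin B, p-cdc2 Tyr15 and cdc25c, then detected with peroxidase secondary and ECL. Blots stripped and reprobed for β-actin as loading control.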"}, "HeLa [11]": {"test_system": "HeLa", "assay": "Induction of cell cycle arrest in human HeLa cells assessed as decrease in p-cdc2 Tyr15 expression at 100 to 250 nM after 48 hrs by Western blot analysis", "format": "functional, cell-based", "summary_of_the_method": "as §3"}, "HeLa [12]": {"test_system": "HeLa", "assay": "Induction of apoptosis in human HeLa cells assessed as accumulation of annexin-V positive cells after 24 to 48 hrs by annexin-V-FITC/PI based flow cytometry", "format": "functional, cell-based", "summary_of_the_method": "(§4)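 HeLa cells treated 24 or 48 h, then double-stained with annexin V-FITC and PI. Surface phosphatidylserine exposure measured by flow cytometry.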"}, "HeLa [13]": {"test_system": "HeLa", "assay": "Induction of apoptosis in human HeLa cells assessed as accumulation of annexin-V positive cells after at 100 to […] by annexin-V-FITC/PI based flow cytometry", "format": "functional, cell-based", "settings": "TDE = time-dependent effect", "summary_of_the_method": "as §4"}, "HeLa [14]": {"test_system": "HeLa", "assay": "Induction of apoptosis in human HeLa cells assessed as increase in proportion of cells with depolarized mitochondria at 100 to […] by JC1 staining based flow cytometry", "format": "functional, cell-based", "summary_of_the_method": "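HeLa cells treated 24 or 48 h, then stained with JC-1. Cells with depolarized mitochondria quantified by flow cytometry. Three independent experiments.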"}, "HeLa [15]": {"test_system": "HeLa", "assay": "Induction of apoptosis in human HeLa cells assessed as increase in ROS production at 100 to […] after 24 to 48 hrs by H2-DCFDA based flow cytometry", "format": "functional, cell-based", "summary_of_the_method": "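HeLa cells treated 24 or 48 h, then loaded with H2-DCFDA. ROS measured by flow cytometry. Three independent experiments.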"}, "HeLa [16]": {"test_system": "HeLa", "assay": "Induction of apoptosis in human HeLa cells assessed as caspase 3 activation at 100 to […] by Western blot analysis", "format": "functional, cell-based", "settings": "TDE = time-dependent effect", "summary_of_the_method": "(§5)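 HeLa lysates prepared after the indicated times. 10 μg protein separated by SDS-PAGE on PVDF blots. Primary antibodies (2 h, room temperature) against PARP, caspase-3, cleaved caspase-9, Bcl-2 and Mcl-1, then peroxidase secondary with ECL detection. β-Actin reprobe used as loading control.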"}, "HeLa [17]": {"test_system": "HeLa", "assay": "Induction of apoptosis in human HeLa cells assessed as caspase 3 activation after 24 to 48 hrs by Western blot analysis", "format": "functional, cell-based", "summary_of_the_method": "as §5"}, "HeLa [18]": {"test_system": "HeLa", "assay": "Induction of apoptosis in human HeLa cells assessed as caspase 9 activation after 24 to 48 hrs by Western blot analysis", "format": "functional, cell-based", "summary_of_the_method": "as §5"}, "HeLa [19]": {"test_system": "HeLa", "assay": "Induction of apoptosis in human HeLa cells assessed as caspase 9 activation at 100 to 250 nM by Western blot analysis", "settings": "TDE = time-dependent effect"}, "HeLa [20]": {"test_system": "HeLa", "assay": "Induction of apoptosis in human HeLa cells assessed as PARP cleavage at 100 to 250 nM after 24 to 48 hrs by Western blot analysis"}, "HeLa [21]": {"test_system": "HeLa", "assay": "Induction of apoptosis in human HeLa cells assessed as reduction in Bcl2 expression at 100 to 250 nM after 48 hrs by Western blotting analysis"}, "HeLa [22]": {"test_system": "HeLa", "assay": "Induction of apoptosis in human HeLa cells assessed as increase in Mcl-1 expression at 100 to 250 nM after 24 hrs by Western blotting analysis"}, "HeLa [23]": {"test_system": "HeLa", "assay": "Induction of apoptosis in human HeLa cells assessed as reduction in Mcl-1 expression at 100 to 250 nM after 48 hrs by Western blotting analysis"}}, "note": "Calls of active or inactive are those of the source. The rule behind the calls is not given here."}
{"smiles": "CCOC(=O)c1oc2cc(OC)ccc2c1Nc1cc(OC)c(OC)c(OC)c1", "values": [{"measurement": "IC50", "setting": "HeLa [1]", "value": 13, "unit": "nM"}, {"measurement": "IC50", "setting": "PBL [2]", "value": "> 10000", "unit": "nM"}, {"measurement": "IC50", "setting": "Jurkat [3]", "value": 22, "unit": "nM"}, {"measurement": "IC50", "setting": "[4]", "value": 100, "unit": "nM"}, {"measurement": "IC50", "setting": "PBL [5]", "value": 6300, "unit": "nM"}, {"measurement": "IC50", "setting": "HUVEC", "value": 220, "unit": "nM"}, {"measurement": "IC50", "setting": "Tubulin", "value": 1500, "unit": "nM"}, {"measurement": "Activity", "setting": "Jurkat [6]", "value": "Dose-dependent effect"}, {"measurement": "Activity", "setting": "HeLa [7]", "value": "Dose-dependent effect"}, {"measurement": "Activity", "setting": "Jurkat [8]", "value": ">70", "unit": "%"}, {"measurement": "Activity", "setting": "HeLa [9]", "value": ">70", "unit": "%"}, {"measurement": "Activity", "setting": "HeLa [10]", "value": "Active"}, {"measurement": "inhibition", "setting": "HeLa [11]", "value": "Active"}, {"measurement": "Activity", "setting": "HeLa [12]", "value": "Dose-dependent effect"}, {"measurement": "Activity", "setting": "HeLa [13]", "value": "tde"}, {"measurement": "Activity", "setting": "HeLa [14]", "value": "Dose-dependent effect"}, {"measurement": "Activity", "setting": "HeLa [15]", "value": "Active"}, {"measurement": "Activity", "setting": "HeLa [16]", "value": "tde"}, {"measurement": "Activity", "setting": "HeLa [17]", "value": "Dose-dependent effect"}, {"measurement": "Activity", "setting": "HeLa [18]", "value": "Dose-dependent effect"}, {"measurement": "Activity", "setting": "HeLa [19]", "value": "tde"}, {"measurement": "Activity", "setting": "HeLa [20]", "value": "Active"}, {"measurement": "Activity", "setting": "HeLa [21]", "value": "Active"}, {"measurement": "Activity", "setting": "HeLa [22]", "value": "inactive"}, {"measurement": "Activity", "setting": "HeLa [23]", "value": "Active"}]}
{"smiles": "COC(=O)c1oc2cc(OC)ccc2c1Nc1cc(OC)c(OC)c(OC)c1", "values": [{"measurement": "IC50", "setting": "HeLa [1]", "value": 2, "unit": "nM"}, {"measurement": "IC50", "setting": "PBL [2]", "value": "> 10000", "unit": "nM"}, {"measurement": "IC50", "setting": "Jurkat [3]", "value": 8, "unit": "nM"}, {"measurement": "IC50", "setting": "[4]", "value": 0.3, "unit": "nM"}, {"measurement": "IC50", "setting": "PBL [5]", "value": "> 10000", "unit": "nM"}, {"measurement": "IC50", "setting": "HUVEC", "value": 750, "unit": "nM"}, {"measurement": "IC50", "setting": "Tubulin", "value": 1100, "unit": "nM"}, {"measurement": "Activity", "setting": "Jurkat [6]", "value": "Dose-dependent effect"}, {"measurement": "Activity", "setting": "HeLa [7]", "value": "Dose-dependent effect"}, {"measurement": "Activity", "setting": "Jurkat [8]", "value": ">70", "unit": "%"}, {"measurement": "Activity", "setting": "HeLa [9]", "value": ">70", "unit": "%"}, {"measurement": "Activity", "setting": "HeLa [10]", "value": "Active"}, {"measurement": "inhibition", "setting": "HeLa [11]", "value": "Active"}, {"measurement": "Activity", "setting": "HeLa [12]", "value": "Dose-dependent effect"}, {"measurement": "Activity", "setting": "HeLa [13]", "value": "tde"}, {"measurement": "Activity", "setting": "HeLa [14]", "value": "Dose-dependent effect"}, {"measurement": "Activity", "setting": "HeLa [15]", "value": "Active"}, {"measurement": "Activity", "setting": "HeLa [16]", "value": "tde"}, {"measurement": "Activity", "setting": "HeLa [17]", "value": "Dose-dependent effect"}, {"measurement": "Activity", "setting": "HeLa [18]", "value": "Dose-dependent effect"}, {"measurement": "Activity", "setting": "HeLa [19]", "value": "tde"}, {"measurement": "Activity", "setting": "HeLa [20]", "value": "Active"}, {"measurement": "Activity", "setting": "HeLa [21]", "value": "Active"}, {"measurement": "Activity", "setting": "HeLa [22]", "value": "Active"}, {"measurement": "Activity", "setting": "HeLa [23]", "value": "Active"}]}
